ChEMBL document CHEMBL4393712, “Discovery of chalcone-modified estradiol analogs as antitumour agents that Inhibit tumour angiogenesis and epithelial to mesenchymal transition” (Eur J Med Chem, 2019)
Activity calls are given as the source filed them. The rule behind the calls is not given here.

Key:
[1] = target: Focal adhesion kinase 1 (Homo sapiens) (UniProt Q05397); assay: Reduction in FAK phosphorylation in HUVEC at 2 to 10 uM after 48 hrs by Western blot analysis; type: cell-based
How it was run: (§1)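 HUVECs grown in RPMI 1640 with 10% FBS, 37 °C, 5% CO2; treated with no drug, 2 or 10 µM for 48 h. Lysed in RIPA with protease/phosphatase inhibitors on ice 30 min, protein by BCA, 8% SDS-PAGE, PVDF transfer, milk block, primary antibody overnight 4 °C, secondary 2 h RT; ECL detection, densitometry. Probed VEGF-R, FAK, p-FAK, SHC.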

[2] = test system: MCF7; assay: Inhibition of epithelial-mesenchymal transition in human MCF7 cells assessed as increase in ZO-1 expression level at 2 to 10 uM after 48 hrs by Western blot analysis; type: functional, cell-based
How it was run: (§2)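 MCF-7 cells in RPMI 1640 with 10% FBS, 37 °C, 5% CO2, exposed to no drug, 2 or 10 µM for 48 h. RIPA lysates, BCA quantitation, 8% SDS-PAGE, PVDF transfer, primary antibodies overnight 4 °C, secondary 2 h RT, ECL and densitometry for ZO-1, E-cadherin, N-cadherin, vimentin. Mean ± SD of 3 independent tests.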

[3] = Toxicity in nude mouse xenografted with human MCF7 cells assessed as increase in body weight at 22.5 to 45 mg/kg/day, ip administered for 21 days; type: organism-based; conditions: in vivo, 504 h
How it was run: (§3)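 Nude mice (male/female, 4–6 weeks) injected subcutaneously in right forelimb with 5 × 10^7 MCF-7 cells in 200 µL saline; at mean tumour 100 mm3 randomized (n = 5/group): saline 0.2 mL/day, 22.5 or 45 mg/kg/day ip for 21 days. Body weight and tumour volume (length × width²/2) every other day; tumours weighed at day 21.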

[4] = test system: HUVEC; assay: Antimigratory activity against HUVEC at 2 to 10 uM measured after 48 hrs by wound healing assay; type: functional, cell-based; conditions: Homo sapiens
How it was run: (§4)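 Cells seeded in 6-well plates, monolayer scratched with pipette tip, washed twice, kept in medium with 2% FBS. Gaps imaged, then drug added (0, 2 or 10 µM for HUVEC and MCF-7); gaps re-imaged after 48 h and migration rate calculated. Three independent experiments; one-way ANOVA.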

[5] = test system: MGC-803; assay: Antitumour activity against human MGC803 cells assessed as cell growth inhibition measured after 72 hrs by SRB assay; type: functional, cell-based; conditions: MGC-803, 72 h
How it was run: (§5)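 Exponentially growing cells trypsinized, seeded at 5 × 10^4 cells/mL in 96-well plates, cultured overnight, then exposed to compounds for 72 h. Cells fixed with 10% TCA 1 h, stained with SRB 15 min, dye dissolved in Tris-HCl, absorbance read; 50% growth-inhibitory concentration calculated.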

[6] = Hepatotoxicity in nude mouse xenografted with human MCF7 cells assessed as slight increase in serum alanine transaminase level at 22.5 to 45 mg/kg/day, ip administered for 21 days by biochemical automatic analyzer; type: toxicity, organism-based; conditions: in vivo, 504 h
[7] = test system: MCF7; assay: Antimigratory activity against human MCF7 cells at 2 to 10 uM measured after 24 hrs by transwell assay; type: functional, cell-based
How it was run: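 Cells seeded on upper side of polycarbonate transwell filters in serum-free medium, drug at 0, 2 or 10 µM; complete serum-containing medium in lower chamber as chemoattractant. After 24 h migrated cells fixed in 4% paraformaldehyde 20 min, crystal violet stained 20 min, imaged and counted. Three independent experiments.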

[8] = test system: SK-N-SH; assay: Antitumour activity against human SK-N-SH cells assessed as cell growth inhibition measured after 72 hrs by SRB assay; type: functional, cell-based; how it was run: as §5
[9] = test system: SMMC-7721; assay: Antitumour activity against human SMMC7721 cells assessed as cell growth inhibition measured after 72 hrs by SRB assay; type: functional, cell-based; conditions: SMMC-7721, 72 h; how it was run: as §5
[10] = test system: ECa-109 cell line; assay: Antitumour activity against human EC109 cells assessed as cell growth inhibition measured after 72 hrs by SRB assay; type: functional, cell-based; conditions: ECa-109, 72 h; how it was run: as §5
[11] = test system: MCF7; assay: Antitumour activity against human MCF7 cells xenografted in nude mouse assessed as decrease in tumour weight at 22.5 to 45 mg/kg/day, ip administered for 21 days; type: functional, organism-based; how it was run: as §3
[12] = test system: MGC-803; assay: Cytotoxicity against human MGC803 cells assessed as reduction in cell viability measured after 48 to 72 hrs by MTT assay; type: cell-based
How it was run: (§6)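 Cells seeded at 3 × 10^3 per well in 96-well plates, incubated overnight, then given fresh medium with a range of drug concentrations for 48 h or 72 h. MTT added (final 500 µg/mL) for 4 h, formazan dissolved in DMSO, absorbance at 570 nm; IC50 derived. Mean ± SD of 3 independent tests.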

[13] = Toxicity in nude mouse xenografted with human MCF7 cells assessed as effect on lung morphological changes at 22.5 to 45 mg/kg/day, ip administered for 21 days by HE staining analysis; type: organism-based; conditions: in vivo, 504 h
[14] = test system: HEK293; assay: Cytotoxicity against human HEK293 cells measured after 48 to 72 hrs by MTT assay; type: cell-based; how it was run: as §6
[15] = Toxicity in nude mouse xenografted with human MCF7 cells assessed as effect on heart morphological changes at 22.5 to 45 mg/kg/day, ip administered for 21 days by HE staining analysis; type: organism-based; conditions: in vivo, 504 h
[16] = Hepatotoxicity in nude mouse xenografted with human MCF7 cells assessed as slight increase in serum aspartate transaminase level at 22.5 to 45 mg/kg/day, ip administered for 21 days by automatic biochemical analyzer; type: toxicity, organism-based; conditions: in vivo, 504 h
[17] = test system: GES1; assay: Cytotoxicity against human GES-1 cells assessed as reduction in cell viability measured after 48 to 72 hrs by MTT assay; type: cell-based; how it was run: as §6
[18] = test system: MCF7; assay: Antitumour activity against human MCF7 cells xenografted in nude mouse assessed as decrease in tumour volume at 22.5 to 45 mg/kg/day, ip administered for 21 days; type: functional, organism-based; how it was run: as §3
[19] = test system: Chorioallantoic membrane; assay: Antiangiogenic activity in chicken chorioallantoic membrane assessed as reduction in neovascularization at 50 ug/ml measured after 72 hrs by CAM assay; type: functional; conditions: Gallus gallus
How it was run: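 Fertilized chicken eggs incubated 6 days at 37 °C; shell windowed and CAM treated (compounds and controls at […] as printed; saline vehicle control). Eggs re-incubated humidified; membranes fixed and harvested after 72 h. Angiogenesis scored by counting blood vessels and imaging neovascular zones; ten eggs per group.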

[20] = Hepatotoxicity in nude mouse xenografted with human MCF7 cells assessed as slight increase in serum alkaline phosphatase level at 22.5 to 45 mg/kg/day, ip administered for 21 days by biochemical automatic analyzer; type: toxicity, organism-based; conditions: in vivo, 504 h
[21] = test system: MCF7; assay: Cytotoxicity against human MCF7 cells assessed as reduction in cell viability measured after 48 to 72 hrs by MTT assay; type: cell-based; how it was run: as §6
[22] = Toxicity in nude mouse xenografted with human MCF7 cells assessed as effect on spleen morphological changes at 22.5 to 45 mg/kg/day, ip administered for 21 days by HE staining analysis; type: organism-based; conditions: in vivo, 504 h
[23] = test system: MCF7; assay: Antimigratory activity against human MCF7 cells at 2 to 10 uM measured after 48 hrs by wound healing assay; type: functional, cell-based; how it was run: as §4
[24] = test system: HUVEC; assay: Reduction in SHC expression in HUVEC at 2 to 10 uM after 48 hrs by Western blot analysis; type: functional, cell-based; conditions: Homo sapiens; how it was run: as §1
[25] = test system: MCF7; assay: Inhibition of epithelial-mesenchymal transition in human MCF7 cells assessed as increase in E-cadherin expression level at 2 to 10 uM after 48 hrs by Western blot analysis; type: functional, cell-based; how it was run: as §2
[26] = test system: HUVEC; assay: Effect on FAK expression in HUVEC at 2 to 10 uM after 48 hrs by Western blot analysis; type: functional, cell-based; conditions: Homo sapiens; how it was run: as §1

Focal adhesion kinase 1 (Homo sapiens), sequence (Q05397 2-1052 limits assumed): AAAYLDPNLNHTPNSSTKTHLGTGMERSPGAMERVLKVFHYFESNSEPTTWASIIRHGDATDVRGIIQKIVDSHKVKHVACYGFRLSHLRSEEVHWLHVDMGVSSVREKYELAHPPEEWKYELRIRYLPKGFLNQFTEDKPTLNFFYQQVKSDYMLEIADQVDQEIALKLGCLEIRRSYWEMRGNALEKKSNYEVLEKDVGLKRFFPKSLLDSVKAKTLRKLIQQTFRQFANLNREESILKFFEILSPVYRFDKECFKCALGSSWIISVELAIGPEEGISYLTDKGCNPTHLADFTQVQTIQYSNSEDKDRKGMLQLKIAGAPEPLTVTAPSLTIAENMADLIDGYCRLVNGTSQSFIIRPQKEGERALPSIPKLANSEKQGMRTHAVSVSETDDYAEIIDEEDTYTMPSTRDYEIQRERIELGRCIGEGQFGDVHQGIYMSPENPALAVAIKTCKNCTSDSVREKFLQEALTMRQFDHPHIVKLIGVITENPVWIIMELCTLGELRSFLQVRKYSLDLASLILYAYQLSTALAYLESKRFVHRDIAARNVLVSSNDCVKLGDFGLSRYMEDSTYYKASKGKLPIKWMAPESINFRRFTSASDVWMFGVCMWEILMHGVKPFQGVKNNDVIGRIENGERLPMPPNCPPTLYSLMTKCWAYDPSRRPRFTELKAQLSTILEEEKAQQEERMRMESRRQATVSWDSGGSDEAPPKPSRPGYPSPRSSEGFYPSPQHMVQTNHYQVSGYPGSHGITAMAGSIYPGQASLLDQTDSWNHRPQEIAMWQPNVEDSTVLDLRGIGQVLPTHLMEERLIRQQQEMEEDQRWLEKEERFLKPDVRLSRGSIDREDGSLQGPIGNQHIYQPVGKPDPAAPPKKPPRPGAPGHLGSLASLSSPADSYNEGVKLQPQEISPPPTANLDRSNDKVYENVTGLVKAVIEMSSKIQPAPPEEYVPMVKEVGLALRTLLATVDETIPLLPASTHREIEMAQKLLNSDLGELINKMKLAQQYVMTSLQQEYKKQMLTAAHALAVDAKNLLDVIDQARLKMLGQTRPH

Q: With `COc1cc2c(cc1O)CC[C@@H]1[C@@H]2CC[C@]2(C)C(=O)/C(=C/c3ccc(Cl)cc3)C[C@@H]12` as the molecule, how does the inhibition [1] read?
A: The inhibition was “Active”.

Q: And the inhibition [2]?
A: The inhibition was “Active”.

Q: And the Activity [3]?
A: Its Activity is “Non-Toxic”.

Q: And the Activity [4]?
A: Its Activity is “Active”.

Q: And the IC50 [5]?
A: Its IC50 is 14.9 µM.

Q: And the Activity [6]?
A: The Activity was “Toxic”.

Q: What about the Activity [7] of the same molecule?
A: The Activity was “Active”.

Q: What about the IC50 [8] of the same molecule?
A: The IC50 was 24.7 µM.

Q: And the IC50 [9]?
A: The IC50 was 4.3 µM.

Q: And the IC50 [10]?
A: Its IC50 is 14.7 µM.

Q: What about the inhibition [11] of the same molecule?
A: The inhibition was “Active”.

Q: What about the Activity [12] of the same molecule?
A: The Activity was “Toxic”.

Q: And the Activity [13]?
A: Its Activity is “Non-Toxic”.

Q: And the IC50 [14]?
A: Its IC50 is greater than 100 µM.

Q: And the Activity [15]?
A: Its Activity is “Non-Toxic”.

Q: What about the Activity [16] of the same molecule?
A: Its Activity is “Toxic”.

Q: And the Activity [17]?
A: The Activity was “Toxic”.

Q: And the inhibition [18]?
A: The inhibition was “Active”.

Q: What about the inhibition [19] of the same molecule?
A: The inhibition was “Active”.

Q: What about the Activity [20] of the same molecule?
A: Its Activity is “Toxic”.

Q: What about the IC50 [21] of the same molecule?
A: The IC50 was 77 µM.

Q: What about the Activity [22] of the same molecule?
A: Its Activity is “Non-Toxic”.

Q: And the Activity [23]?
A: Its Activity is “Active”.

Q: What about the inhibition [24] of the same molecule?
A: The inhibition was “Active”.

Q: What about the inhibition [25] of the same molecule?
A: The inhibition was “Active”.

Q: And the Activity [26]?
A: Its Activity is “inactive”.
